Experimental data as given in ChEMBL document CHEMBL3585281, “Antibacterial Labdane Diterpenoids from Vitex vestita” (2015).
≈ marks a conversion by molar mass, not a printed value.

Assays:
Assay type in all cases: functional
[1] = tested on: Bacillus cereus; experiment: Antibacterial activity against Bacillus cereus N190 after 18 hrs by agar dilution method; conditions: N190, 18 h
Summary of the method: (§1)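 Agar-dilution MIC against Gram-positive strains. Compounds in DMSO, geometric dilutions giving final 100−0.75 mg/L in Mueller Hinton agar. Strains grown 18 h at 37 °C in trypticase soy broth, diluted in sterile water, spotted by Steers inoculator (about 1000 UFC/spot). Plates incubated 18 h at 37 °C; DMSO blank; ofloxacin positive control. MIC = lowest concentration with no visible growth.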

[2] = tested on: Enterococcus casseliflavus; experiment: Antibacterial activity against Enterococcus casseliflavus N487 after 18 hrs by agar dilution method; conditions: N487, 18 h; summary of the method: as §1
[3] = tested on: Staphylococcus saprophyticus; experiment: Antibacterial activity against Staphylococcus saprophyticus E260 after 18 hrs by agar dilution method; conditions: E260, 18 h; summary of the method: as §1
[4] = tested on: Enterococcus faecium; experiment: Antibacterial activity against Enterococcus faecium N733 after 18 hrs by agar dilution method; conditions: N733, 18 h; summary of the method: as §1
[5] = tested on: Listeria monocytogenes; experiment: Antibacterial activity against Listeria monocytogenes CIP 103575 after 18 hrs by agar dilution method; conditions: CIP 103575, 18 h; summary of the method: as §1
[6] = tested on: Staphylococcus epidermidis; experiment: Antibacterial activity against Staphylococcus epidermidis CIP 53124 after 18 hrs by agar dilution method; conditions: CIP 53124, 18 h; summary of the method: as §1
[7] = tested on: Enterococcus faecium; experiment: Antibacterial activity against Enterococcus faecium N823 after 18 hrs by agar dilution method; conditions: N823, 18 h; summary of the method: as §1
[8] = tested on: Enterococcus casseliflavus; experiment: Antibacterial activity against Enterococcus casseliflavus CIP 103018 after 18 hrs by agar dilution method; conditions: CIP 103018, 18 h; summary of the method: as §1
[9] = tested on: Streptococcus agalactiae; experiment: Antibacterial activity against Streptococcus agalactiae CIP 103227 after 18 hrs by agar dilution method; conditions: ATCC 13813, 18 h; summary of the method: as §1
[10] = tested on: Staphylococcus haemolyticus; experiment: Antibacterial activity against Staphylococcus haemolyticus CIP 8156 after 18 hrs by agar dilution method; conditions: CIP 8156, 18 h; summary of the method: as §1
[11] = tested on: Bacillus cereus; experiment: Antibacterial activity against Bacillus cereus CIP 6624 after 18 hrs by agar dilution method; conditions: CIP 6624, 18 h; summary of the method: as §1
[12] = tested on: Enterococcus faecalis; experiment: Antibacterial activity against Enterococcus faecalis CIP 104676 after 18 hrs by agar dilution method; conditions: CIP 104676, 18 h; summary of the method: as §1
[13] = tested on: Listeria monocytogenes; experiment: Antibacterial activity against Listeria monocytogenes N851 after 18 hrs by agar dilution method; conditions: N851, 18 h; summary of the method: as §1
[14] = tested on: Enterococcus hirae; experiment: Antibacterial activity against Enterococcus hirae CIP 5855 after 18 hrs by agar dilution method; conditions: CIP 5855, 18 h; summary of the method: as §1
[15] = tested on: Staphylococcus aureus; experiment: Antibacterial activity against Staphylococcus aureus ATCC 25923 after 18 hrs by agar dilution method; conditions: ATCC 25923, 18 h; summary of the method: as §1
[16] = tested on: Staphylococcus saprophyticus; experiment: Antibacterial activity against Staphylococcus saprophyticus CIP 76125 after 18 hrs by agar dilution method; conditions: CIP 76125, 18 h; summary of the method: as §1
[17] = tested on: Bacillus cereus; experiment: Antibacterial activity against Bacillus cereus N258 after 18 hrs by agar dilution method; conditions: N258, 18 h; summary of the method: as §1
[18] = tested on: Corynebacterium striatum; experiment: Antibacterial activity against Corynebacterium striatum N840 after 18 hrs by agar dilution method; conditions: N840, 18 h; summary of the method: as §1
[19] = tested on: Enterococcus faecalis; experiment: Antibacterial activity against Enterococcus faecalis N520 after 18 hrs by agar dilution method; conditions: N520, 18 h; summary of the method: as §1
[20] = tested on: Enterococcus durans; experiment: Antibacterial activity against Enterococcus durans CIP 104999 after 18 hrs by agar dilution method; conditions: CIP 104999, 18 h; summary of the method: as §1
[21] = tested on: Listeria monocytogenes; experiment: Antibacterial activity against Listeria monocytogenes N836 after 18 hrs by agar dilution method; conditions: N836, 18 h; summary of the method: as §1
[22] = tested on: Enterococcus faecalis; experiment: Antibacterial activity against Enterococcus faecalis N491 after 18 hrs by agar dilution method; conditions: N491, 18 h; summary of the method: as §1
[23] = tested on: Staphylococcus aureus; experiment: Antibacterial activity against Staphylococcus aureus CIP 53156 after 18 hrs by agar dilution method; conditions: CIP 53156, 18 h; summary of the method: as §1
[24] = tested on: Staphylococcus lugdunensis; experiment: Antibacterial activity against Staphylococcus lugdunensis ATCC 43809 after 18 hrs by agar dilution method; conditions: ATCC 43809, 18 h; summary of the method: as §1
[25] = tested on: Staphylococcus intermedius; experiment: Antibacterial activity against Staphylococcus intermedius N987 after 18 hrs by agar dilution method; conditions: N987, 18 h; summary of the method: as §1
[26] = tested on: Listeria monocytogenes; experiment: Antibacterial activity against Listeria monocytogenes N783 after 18 hrs by agar dilution method; conditions: N783, 18 h; summary of the method: as §1
[27] = tested on: Enterococcus faecium; experiment: Antibacterial activity against Enterococcus faecium N507 after 18 hrs by agar dilution method; conditions: N507, 18 h; summary of the method: as §1
[28] = tested on: Bacillus cereus; experiment: Antibacterial activity against Bacillus cereus N349 after 18 hrs by agar dilution method; conditions: N349, 18 h; summary of the method: as §1
[29] = tested on: Enterococcus faecalis; experiment: Antibacterial activity against Enterococcus faecalis N518 after 18 hrs by agar dilution method; conditions: N518, 18 h; summary of the method: as §1
[30] = tested on: Mammaliicoccus sciuri; experiment: Antibacterial activity against Staphylococcus sciuri N993 after 18 hrs by agar dilution method; conditions: N993, 18 h; summary of the method: as §1
[31] = tested on: Staphylococcus aureus; experiment: Antibacterial activity against Staphylococcus aureus CIP 483 after 18 hrs by agar dilution method; conditions: CIP 483, 18 h; summary of the method: as §1
[32] = tested on: Enterococcus faecium; experiment: Antibacterial activity against Enterococcus faecium N490 after 18 hrs by agar dilution method; conditions: N490, 18 h; summary of the method: as §1
[33] = tested on: Enterococcus faecium; experiment: Antibacterial activity against Enterococcus faecium CIP 107387 after 18 hrs by agar dilution method; conditions: CIP 107387, 18 h; summary of the method: as §1
[34] = tested on: Enterococcus avium; experiment: Antibacterial activity against Enterococcus avium CIP 104053 after 18 hrs by agar dilution method; conditions: CIP 104053, 18 h; summary of the method: as §1
[35] = tested on: Staphylococcus aureus; experiment: Antibacterial activity against Staphylococcus aureus CIP 53154 after 18 hrs by agar dilution method; conditions: CIP 53154, 18 h; summary of the method: as §1
[36] = tested on: Enterococcus gallinarum; experiment: Antibacterial activity against Enterococcus gallinarum N492 after 18 hrs by agar dilution method; conditions: N492, 18 h; summary of the method: as §1
[37] = tested on: Staphylococcus aureus; experiment: Antibacterial activity against Staphylococcus aureus CIP 7625 after 18 hrs by agar dilution method; conditions: CIP 7625, 18 h; summary of the method: as §1
[38] = tested on: Enterococcus gallinarum; experiment: Antibacterial activity against Enterococcus gallinarum N489 after 18 hrs by agar dilution method; conditions: N489, 18 h; summary of the method: as §1
[39] = tested on: Staphylococcus aureus; experiment: Antibacterial activity against Staphylococcus aureus ATCC 9144 oxford after 18 hrs by agar dilution method; summary of the method: as §1
[40] = tested on: Staphylococcus aureus; experiment: Antibacterial activity against Staphylococcus aureus CIP 5710 after 18 hrs by agar dilution method; conditions: CIP 5710, 18 h; summary of the method: as §1
[41] = tested on: Staphylococcus aureus; experiment: Antibacterial activity against Staphylococcus aureus CRBIP 2121 after 18 hrs by agar dilution method; conditions: CRBIP 2121, 18 h; summary of the method: as §1
[42] = tested on: Bacillus spizizenii; experiment: Antibacterial activity against Bacillus subtilis ATCC 6633 after 18 hrs by agar dilution method; conditions: ATCC 6633, 18 h; summary of the method: as §1
[43] = tested on: Enterococcus gallinarum; experiment: Antibacterial activity against Enterococcus gallinarum CIP 105985 after 18 hrs by agar dilution method; conditions: CIP 105985, 18 h; summary of the method: as §1
[44] = tested on: Enterococcus faecalis; experiment: Antibacterial activity against Enterococcus faecalis CIP 103214 after 18 hrs by agar dilution method; conditions: CIP 103214, 18 h; summary of the method: as §1
[45] = tested on: Listeria innocua; experiment: Antibacterial activity against Listeria innocua E044 after 18 hrs by agar dilution method; conditions: E044, 18 h; summary of the method: as §1
[46] = tested on: Enterococcus faecium; experiment: Antibacterial activity against Enterococcus faecium CIP 103014 after 18 hrs by agar dilution method; conditions: CIP 103014, 18 h; summary of the method: as §1

SMILES: O=C(N[C@H](CO)[C@H](O)c1ccc([N+](=O)[O-])cc1)C(Cl)Cl [CHLORAMPHENICOL]
- MIC [1]: 6 µM (≈ 1.94 µg/mL)
- MIC [2]: 25 µM (≈ 8.08 µg/mL)
- MIC [3]: 25 µM (≈ 8.08 µg/mL)
- MIC [4]: 12 µM (≈ 3.88 µg/mL)
- MIC [5]: 25 µM (≈ 8.08 µg/mL)
- MIC [6]: 6 µM (≈ 1.94 µg/mL)
- MIC [7]: 25 µM (≈ 8.08 µg/mL)
- MIC [8]: 25 µM (≈ 8.08 µg/mL)
- MIC [9]: 3 µM (≈ 0.969 µg/mL)
- MIC [10]: 6 µM (≈ 1.94 µg/mL)
- MIC [11]: 6 µM (≈ 1.94 µg/mL)
- MIC [12]: 200 µM (≈ 64.6 µg/mL)
- MIC [13]: 25 µM (≈ 8.08 µg/mL)
- MIC [14]: 12 µM (≈ 3.88 µg/mL)
- MIC [15]: 25 µM (≈ 8.08 µg/mL)
- MIC [16]: 25 µM (≈ 8.08 µg/mL)
- MIC [17]: 6 µM (≈ 1.94 µg/mL)
- MIC [18]: 50 µM (≈ 16.2 µg/mL)
- MIC [19]: 200 µM (≈ 64.6 µg/mL)
- MIC [20]: 12 µM (≈ 3.88 µg/mL)
- MIC [21]: 12 µM (≈ 3.88 µg/mL)
- MIC [22]: 12 µM (≈ 3.88 µg/mL)
- MIC [23]: 12 µM (≈ 3.88 µg/mL)
- MIC [24]: 12 µM (≈ 3.88 µg/mL)
- MIC [25]: 25 µM (≈ 8.08 µg/mL)
- MIC [26]: 12 µM (≈ 3.88 µg/mL)
- MIC [27]: 25 µM (≈ 8.08 µg/mL)
- MIC [28]: 6 µM (≈ 1.94 µg/mL)
- MIC [29]: 25 µM (≈ 8.08 µg/mL)
- MIC [30]: 12 µM (≈ 3.88 µg/mL)
- MIC [31]: 12 µM (≈ 3.88 µg/mL)
- MIC [32]: 12 µM (≈ 3.88 µg/mL)
- MIC [33]: 12 µM (≈ 3.88 µg/mL)
- MIC [34]: 12 µM (≈ 3.88 µg/mL)
- MIC [35]: 12 µM (≈ 3.88 µg/mL)
- MIC [36]: 25 µM (≈ 8.08 µg/mL)
- MIC [37]: 25 µM (≈ 8.08 µg/mL)
- MIC [38]: 12 µM (≈ 3.88 µg/mL)
- MIC [39]: 12 µM (≈ 3.88 µg/mL)
- MIC [40]: 12 µM (≈ 3.88 µg/mL)
- MIC [41]: 12 µM (≈ 3.88 µg/mL)
- MIC [42]: 12 µM (≈ 3.88 µg/mL)
- MIC [43]: 12 µM (≈ 3.88 µg/mL)
- MIC [44]: 25 µM (≈ 8.08 µg/mL)
- MIC [45]: 12 µM (≈ 3.88 µg/mL)
- MIC [46]: 25 µM (≈ 8.08 µg/mL)
